16 compounds from PubChem BioAssay can be followed below.

By viability is commonly meant a read-out of living cells in per cent, often relative to untreated cells. As usually defined, the inhibition is the drop in the measured response relative to a control, in per cent.

Activity calls are given as the source filed them.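 How the source made its calls, unless noted: active means viability at or below 10% of carrier control in both of two separate runs; inconclusive means viability at or below 10% in only one of the two runs; inactive means the rest.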

The nature of assay [1]: Her2 expression decrease, cell viability multiplex – SKBR3 breast tumor cells, AlphaScreen, ATP viability, primary screen (AID 461;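 active means Her2 level under about 52% in both replicate screens, with viability over 70% of control, limit read from the data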;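 on Her2 level: lower value means less Her2 protein in the cells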;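 on viability: percent of carrier control wells set as 100% viability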). The settings on record: SKBR3 Her2 protein level, 18-24 h, measured here: SKBR3 viability, ATP luminescence, at 10 µM. For orientation: Bead proximity is the source of the signal in Alpha formats.
Assay [2] deals with Receptor tyrosine-protein kinase erbB-2 (Homo sapiens) (UniProt P04626). The assay is described as above. The settings on record: 18-24 h, at 10 µM, stronger effect = lower value.
Assay [3] is described as follows: reduced viability of SK-BR-3 breast cancer cells – cell-based, 24 h, human, pilot screen (AID 572).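 Further: compound exposure lasted between 18 and 24 h rather than exactly 24 h; 100% = carrier-treated control wells.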 The settings on record: SK-BR-3 viability, CellTiter-Glo luminescence, at 10 µM, stronger effect = lower value.
A short description of assay [4]: HUVEC growth inhibition – cell-based, human, primary screen (AID 575;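 active means viability at or below 30% in both replicate assays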;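 further: 100% = median of untreated cell wells with 0.1% DMSO on each plate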). The settings on record: HUVEC proliferation, CellTiter-Glo luminescence, 72 h; at 10 µM; stronger effect = lower value. An outline of the steps: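 System: primary human umbilical vein endothelial cells; Quantity: 1250 endothelial cells in each well; Buffer or medium: supplemented EBM, 2% fetal bovine serum; Doses: one dose, 10 µM final, 0.1% DMSO; Incubation: 72 h compound incubation; Technique: ATP-based CellTiter-Glo luminescent read; Evaluation: percent of median DMSO-control luminescence; Controls: vehicle and MePR control wells.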
Background: ATP-based viability assays read luminescence as a measure of living cells.

A short description of assay [5]: H69AR cell proliferation blockers – human, duplicate replicates, primary screen (AID 580;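 active means viability at or under a set limit in both replicates, limit being median viability minus 3 SD, cut at about 48% in these data, passing the limit was not always enough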;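 further: 100% = mean luminescence of untreated wells and 0% = no signal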). The settings on record: H69AR lung tumor cells viability, ATP luminescence, 72 h; at 10 µM; stronger effect = lower value.
Assay [6] is described as follows: MRP1 drug-resistance reversers in H69AR cells – cell-based, doxorubicin co-treatment, pilot screen (AID 601;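 active means viability loss from added drug above about 55%, and viability with drug at most 40%, in both replicates, limit read from the data, passing the limit was not always enough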). The conditions noted are these: CellTiter-Glo, 72 h, at 10 µM; for differential viability (reversal): stronger effect = higher value.
A short description of assay [7]: yeast transport mutant growth inhibition pilot in 384-well plates, post-Golgi transport modulator project (AID 636; in the data active means inhibition above about 31%). The settings on record: absorbance 615 nm, about 18 h, stronger effect = higher value.
Assay [8] is described as follows: growth suppression of yeast trafficking mutant, preliminary HTS, modulators of trafficking downstream of Golgi apparatus project, 1536-format plate, OD 615 nm (AID 637; in the data active means inhibition above about 30%). The settings on record: yeast transport mutant growth, absorbance 615 nm, 18 h; stronger effect = higher value.
[9] abbreviates: H69AR cells + 2 uM doxorubicin, measured here: viability with 2 uM doxorubicin, stronger effect = lower value.
Setting [10] is: H69AR cells, compound alone cytotoxicity.

Sequence of Receptor tyrosine-protein kinase erbB-2 (Homo sapiens) (P04626 whole entry, looked up): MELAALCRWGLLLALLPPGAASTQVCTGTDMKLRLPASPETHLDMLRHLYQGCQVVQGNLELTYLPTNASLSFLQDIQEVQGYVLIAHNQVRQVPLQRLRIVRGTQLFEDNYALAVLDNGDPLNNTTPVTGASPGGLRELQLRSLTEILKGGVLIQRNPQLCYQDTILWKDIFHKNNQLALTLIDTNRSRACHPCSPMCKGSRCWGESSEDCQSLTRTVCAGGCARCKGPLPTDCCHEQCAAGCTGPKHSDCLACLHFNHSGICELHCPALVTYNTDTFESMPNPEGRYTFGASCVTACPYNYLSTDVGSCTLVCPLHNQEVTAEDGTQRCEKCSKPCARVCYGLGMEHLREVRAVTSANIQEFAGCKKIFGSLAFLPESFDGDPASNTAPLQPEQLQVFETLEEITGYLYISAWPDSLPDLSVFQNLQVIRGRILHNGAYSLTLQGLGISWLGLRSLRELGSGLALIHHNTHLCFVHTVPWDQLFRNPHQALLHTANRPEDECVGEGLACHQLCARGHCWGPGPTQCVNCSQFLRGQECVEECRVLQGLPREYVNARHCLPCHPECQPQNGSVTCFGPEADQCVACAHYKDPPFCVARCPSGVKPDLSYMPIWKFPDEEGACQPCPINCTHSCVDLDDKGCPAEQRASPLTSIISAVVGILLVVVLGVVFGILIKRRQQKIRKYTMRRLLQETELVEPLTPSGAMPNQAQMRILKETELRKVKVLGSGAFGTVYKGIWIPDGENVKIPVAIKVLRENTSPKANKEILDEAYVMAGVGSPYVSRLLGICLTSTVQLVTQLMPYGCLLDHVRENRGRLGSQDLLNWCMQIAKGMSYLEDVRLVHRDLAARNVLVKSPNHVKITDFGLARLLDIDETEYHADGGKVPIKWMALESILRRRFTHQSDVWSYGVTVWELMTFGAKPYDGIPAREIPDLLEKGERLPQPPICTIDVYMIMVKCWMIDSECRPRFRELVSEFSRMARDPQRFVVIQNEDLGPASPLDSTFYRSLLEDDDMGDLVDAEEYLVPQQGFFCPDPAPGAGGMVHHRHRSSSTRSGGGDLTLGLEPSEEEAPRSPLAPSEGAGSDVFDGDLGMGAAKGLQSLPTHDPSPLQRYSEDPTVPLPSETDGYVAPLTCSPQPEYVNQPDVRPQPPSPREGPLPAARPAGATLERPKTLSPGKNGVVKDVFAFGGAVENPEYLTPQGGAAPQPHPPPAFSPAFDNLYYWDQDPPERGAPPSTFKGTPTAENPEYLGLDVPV

Regarding `CCn1c(SCC(=O)Nc2nnc(C)s2)nnc1-c1ccncc1`, the viability in assay [1] is 112%; in assay [3], 112% (inactive); in assay [4] it was 107% (inactive); in assay [5], 95.5% (inactive); in assay [6] (setting [9]) it was 91.4%; in assay [6] (setting [10]), 95.5%. The Her2 level in assay [2] is 76% (inactive). For the same compound, the differential viability (reversal) in assay [6] (H69AR cells + 2 uM doxorubicin) was 4.15% (inactive). For the same compound, the inhibition in assay [7] was -7.43% (inactive); in assay [8], 6.17% (inactive).

On to `COC(=O)c1ccccc1S(=O)(=O)N(CCCN1CCOCC1)Cc1cccs1`, for which the viability in assay [1] is 111%; in assay [3] it was 111% (inactive); in assay [4], 91.8% (inactive); in assay [5], 89.2% (inactive); in assay [6] (setting [9]), 90.2%; in assay [6] (setting [10]), 89.2%. Besides, the Her2 level in assay [2] is 110% (inactive). Further, the differential viability (reversal) in assay [6] (H69AR cells + 2 uM doxorubicin) was -0.97% (inactive). The figures for the inhibition in assay [7] and in assay [8] were -1.45% (inactive) and 5.4% (inactive), respectively.

Turning to `Cn1cc(Br)c(C(=O)NC2CCCCC2)n1`, the viability was 102% in assay [1]; 102% (inactive) in assay [3]; 96.7% (inactive) in assay [4]; 94.3% (inactive) in assay [5]; 90.9% in assay [6] (setting [9]); 94.3% in assay [6] (setting [10]). Besides, the Her2 level in assay [2] was 112% (inactive). Also, the differential viability (reversal) in assay [6] (H69AR cells + 2 uM doxorubicin) is 3.45% (inactive). Also, the inhibition in assay [7] was 3.33% (inactive); in assay [8], 0.79% (inactive).

On to `CCOC(=O)c1cc2sccc2n1Cc1ccccc1`, for which the viability is 100% in assay [1]; 100% (inactive) in assay [3]; 97.9% (inactive) in assay [4]; 96% (inactive) in assay [5]; 80.7% in assay [6] (setting [9]); 96% in assay [6] (setting [10]). For the same compound, the Her2 level in assay [2] is 116% (inactive). For the same compound, in assay [6] (H69AR cells + 2 uM doxorubicin), the differential viability (reversal) was 15.4% (inactive). Moreover, the figures for the inhibition in assay [7] and in assay [8] were -2.8% (inactive) and 1.8% (inactive), respectively.

With `O=C(O)C1CC=CCC1C(=O)NCc1ccccc1` (stereo not given), the viability is 106% in assay [1]; 106% (inactive) in assay [3]; 91.1% (inactive) in assay [4]; 92.2% (inactive) in assay [5]; 96% in assay [6] (setting [9]); 92.2% in assay [6] (setting [10]). The Her2 level in assay [2] is 87% (inactive). Besides, in assay [6] (H69AR cells + 2 uM doxorubicin), the differential viability (reversal) is -3.77% (inactive). Besides, the inhibition in assay [7] was -4.4% (inactive); in assay [8] it was -2.38% (inactive).

In the case of `COC(=O)c1ccccc1NS(=O)(=O)c1ccc(F)cc1`, the viability in assay [1] is 120%; in assay [3], 120% (inactive); in assay [4] it was 104% (inactive); in assay [5], 102% (inactive); in assay [6] (setting [9]) it was 88.4%; in assay [6] (setting [10]), 102%. Further, the Her2 level in assay [2] is 83.5% (inactive). In assay [6] (H69AR cells + 2 uM doxorubicin), the differential viability (reversal) was 13.1% (inactive). The inhibition in assay [7] was -7.26% (inactive); in assay [8], -3.49% (inactive).

On to `CCOC(=O)c1ccccc1NC(=O)CSc1nc2c(c(=O)n(C)c(=O)n2C)n1C`, for which the viability in assay [1] was 100%; in assay [3] it was 100% (inactive); in assay [4], 101% (inactive); in assay [5], 92.4% (inactive); in assay [6] (setting [9]) it was 85.9%; in assay [6] (setting [10]), 92.4%. In addition, the Her2 level in assay [2] is 92% (inactive). For the same compound, in assay [6] (H69AR cells + 2 uM doxorubicin), the differential viability (reversal) was 6.47% (inactive). In addition, the inhibition in assay [7] was -1.58% (inactive); in assay [8], 0.16% (inactive).

`Cc1ccc(OC(=O)CCC(=O)OCCCC(F)(F)C(F)(F)F)cc1`: the viability was 102% in assay [1]; 102% (inactive) in assay [3]; 91.2% (inactive) in assay [4]; 94.3% (inactive) in assay [5]; 90.5% in assay [6] (setting [9]); 94.3% in assay [6] (setting [10]). In addition, in assay [2], the Her2 level was 104% (inactive). In addition, the differential viability (reversal) in assay [6] (H69AR cells + 2 uM doxorubicin) was 3.79% (inactive). In addition, the figures for the inhibition in assay [7] and in assay [8] were -1.76% (inactive) and -1.64% (inactive), respectively.

`O=S(=O)(NCc1cccnc1)c1cccc2nsnc12`: the viability in assay [1] is 98%; in assay [3], 98% (inactive); in assay [4] it was 89.6% (inactive); in assay [5], 92.3% (inactive); in assay [6] (setting [9]), 85.8%; in assay [6] (setting [10]), 92.3%. In addition, the Her2 level in assay [2] was 83.5% (inactive). In addition, the differential viability (reversal) in assay [6] (H69AR cells + 2 uM doxorubicin) was 6.5% (inactive). Besides, the inhibition in assay [7] is -7.07% (inactive); in assay [8] it was 6.56% (inactive).

`N#Cc1cnc(SCC(=O)Nc2ccccc2C(F)(F)F)nc1N`: the viability was 88.5% in assay [1]; 88.5% (inactive) in assay [3]; 99.7% (inactive) in assay [4]; 90.2% (inactive) in assay [5]; 88.5% in assay [6] (setting [9]); 90.2% in assay [6] (setting [10]). Besides, in assay [2], the Her2 level was 81.5% (inactive). In addition, in assay [6] (H69AR cells + 2 uM doxorubicin), the differential viability (reversal) was 1.73% (inactive). Moreover, the figures for the inhibition in assay [7] and in assay [8] were -4.4% (inactive) and 5.9% (inactive), respectively.

Turning to `CC(=O)NC(=O)NC1CSCC1OC(C)=O` (stereo not given), the viability in assay [1] was 112%; in assay [3], 112% (inactive); in assay [4], 106% (inactive); in assay [5] it was 92.8% (inactive); in assay [6] (setting [9]) it was 86.9%; in assay [6] (setting [10]), 92.8%. In addition, the Her2 level in assay [2] is 89% (inactive). The differential viability (reversal) in assay [6] (H69AR cells + 2 uM doxorubicin) is 5.96% (inactive). Besides, the inhibition is -6.53% (inactive) in assay [7] and 0.48% (inactive) in assay [8].

Turning to `COC(=O)C1=C(C)OC(N)=C(C#N)C1c1ccccc1` (stereo not given), the viability was 94.5% in assay [1]; 94.5% (inactive) in assay [3]; 102% (inactive) in assay [4]; 94% (inactive) in assay [5]; 82% in assay [6] (setting [9]); 94% in assay [6] (setting [10]). For the same compound, the Her2 level in assay [2] was 77% (inactive). Further, the differential viability (reversal) in assay [6] (H69AR cells + 2 uM doxorubicin) was 12.1% (inactive). The results for the inhibition in assay [7] and in assay [8] were -1.18% (inactive) and -9.82% (inactive), respectively.

Consider `C/C=C(\C)c1nnc(NC(=O)C(C)C)s1`, for which the viability in assay [1] was 92.5%; in assay [3], 92.5% (inactive); in assay [4], 101% (inactive); in assay [5], 98.7% (inactive); in assay [6] (setting [9]), 89.2%; in assay [6] (setting [10]), 98.7%. For the same compound, the Her2 level in assay [2] was 82.5% (inactive). Moreover, in assay [6] (H69AR cells + 2 uM doxorubicin), the differential viability (reversal) was 9.51% (inactive). Besides, the inhibition was -4.05% (inactive) in assay [7] and 2.79% (inactive) in assay [8].

Consider `COC(=O)C(NC(C)=O)(Nc1ccccn1)C(F)(F)F` (stereo not given), for which the viability in assay [1] is 98%; in assay [3], 98% (inactive); in assay [4], 105% (inactive); in assay [5] it was 89% (inactive); in assay [6] (setting [9]) it was 94.4%; in assay [6] (setting [10]), 89%. Besides, in assay [2], the Her2 level is 78% (inactive). For the same compound, in assay [6] (H69AR cells + 2 uM doxorubicin), the differential viability (reversal) was -5.41% (inactive). The results for the inhibition in assay [7] and in assay [8] were -1.97% (inactive) and -7.64% (inactive), respectively.

`Cc1ccc(C)c(/C(O)=C2\C(=O)C(=O)N(CCCN3CCOCC3)C2c2cccnc2)c1` (stereo not given): the viability in assay [1] was 99%; in assay [3] it was 99% (inactive); in assay [4] it was 91.4% (inactive); in assay [5], 90.2% (inactive); in assay [6] (setting [9]) it was 95.3%; in assay [6] (setting [10]) it was 90.2%. In addition, the Her2 level in assay [2] was 101% (inactive). Moreover, in assay [6] (H69AR cells + 2 uM doxorubicin), the differential viability (reversal) is -5.11% (inactive). Also, the results for the inhibition in assay [7] and in assay [8] were -3.59% (inactive) and -2.33% (inactive), respectively.

As for `Cc1cc(C2C(C#N)=C(N)SC(N)=C2C#N)c(C)s1`, the viability in assay [1] is 107%; in assay [3], 107% (inactive); in assay [4], 82.4% (inactive); in assay [5], 94.7% (inactive); in assay [6] (setting [9]) it was 87.5%; in assay [6] (setting [10]) it was 94.7%. Further, the Her2 level in assay [2] is 100% (inactive). Also, in assay [6] (H69AR cells + 2 uM doxorubicin), the differential viability (reversal) was 7.28% (inactive). The inhibition in assay [7] is -2.89% (inactive); in assay [8] it was 7.21% (inactive).
